According to ChEMBL document CHEMBL1123103, “Pyrimidinones. 1. 2-Amino-5-halo-6-aryl-4(3H)-pyrimidinones. Interferon-inducing antiviral agents” (1985):
Calls of active or inactive are those of the source. No cut-off for these calls is given here.

Experiments:
Mus musculus = assay: Evaluation for serum interferon response from a single 800 mg/kg intraperitoneal administration in vesicular stomatitis virus on […] cells; Range 10-50 units/mL; format: functional
How it was run: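 Mice got a single ip 800 mg/kg dose. Blood was drawn 3, 6, 8 and 12 h later from five mice per group and pooled. Interferon titer was measured by plaque reduction with vesicular stomatitis virus on L929 cells. Titer is the reciprocal serum dilution cutting plaques by 50% versus untreated cultures. Peak response within 24 h was banded: ≥2000, ~500-1000, ~50-500, ~10-50 U/mL.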

Semliki Forest virus [1] = assay: Antiviral activity against Forest virus (SFV); format: functional
How it was run: (§1)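 ICR or CD-1 mice of both sexes got one drug dose by the route in the line (ip, po or sc). The drug was a suspension in 0.9% NaCl or in a CMC/polysorbate 80/benzyl alcohol/NaCl vehicle. […] Deaths were recorded daily for 6 days, 24 mice/group. ED50 is the minimal dose protecting 50% of mice, by probit analysis.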

Semliki Forest virus [2] = assay: Effective dose administered perorally againist Forest virus infected mice; format: functional; settings: po; how it was run: as §1
Semliki Forest virus [3] = assay: Effective dose administered subcutaneously againist Forest virus infected mice; format: functional; settings: sc; how it was run: as §1
Human alphaherpesvirus 1 = assay: Intraperitoneal administration against herpes simplex virus type-1 (HSV-1) infected mice; format: functional
How it was run: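 ICR or CD-1 mice got drug ip in saline as the total daily dose (mg/kg/day). It was split into doses at -40, -28, -20, -3 and +3 h relative to ip inoculation with 5.6×10^4 pfu HSV-1. Mice were followed for 22 days, 15/group. Protection index = (control mortality − treated mortality)/control mortality; >0.25 counted active. Only the lowest protective dose is recorded.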

Semliki Forest virus [4] = assay: Effective dose administered intraperitoneally againist Forest virus infected mice; format: functional, organism-based
How it was run: (§2)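 Drug was suspended in 0.9% NaCl or in a carboxymethylcellulose/polysorbate 80/benzyl alcohol/NaCl vehicle. Deaths were recorded daily for 6 days, with 24 mice per group. The ED50 is the minimal dose protecting 50% of mice, calculated by probit analysis.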

Semliki Forest virus [5] = assay: Effective dose administered perorally against Forest virus infected mice; format: functional, organism-based; how it was run: as §2
Semliki Forest virus [6] = assay: Effective dose administered subcutaneously against Forest virus infected mice; format: functional, organism-based; how it was run: as §2

| Structure (SMILES) | IFN (Mus musculus) [units/mL] | ED50 (Semliki Forest virus [1]) [mg/kg] | ED50 (Semliki Forest virus [2]) [mg/kg] | ED50 (Semliki Forest virus [3]) [mg/kg] | Protection index (Human alphaherpesvirus 1) | ED50 (Semliki Forest virus [4]) | ED50 (Semliki Forest virus [5]) | ED50 (Semliki Forest virus [6]) |
| --- | --- | --- | --- | --- | --- | --- | --- | --- |
| Nc1nc(O)c(I)c(-c2ccco2)n1 | 10 | 135 | > 400 | > 400 | 0.28 |  |  |  |
| Nc1nc(O)c(I)c(-c2ccc3ccccc3n2)n1 |  |  |  |  |  | inactive | inactive | inactive |
| Cc1ccc(-c2nc(N)nc(O)c2Br)cc1 | 10 | 200 |  |  |  |  |  |  |
| Nc1nc(O)c(Br)c(-c2ccc3ccccc3c2)n1 |  | > 400 |  |  |  |  | inactive | inactive |
| CC(C)(C)c1ccc(-c2nc(N)nc(O)c2Cl)cc1 |  |  |  |  |  | inactive | inactive | inactive |
| CN(C)c1ccc(-c2nc(N)nc(O)c2Br)cc1 |  |  |  |  | 0.13 | inactive | inactive | inactive |
| CC(C)(C)c1ccc(-c2nc(N)nc(O)c2I)cc1 |  |  |  |  |  | inactive | inactive | inactive |
| Nc1nc(O)c(Br)c(-c2ccncc2)n1 |  | > 400 |  |  | 0 |  | inactive | inactive |
| Nc1nc(O)c(Br)c(-c2cccc3ccccc23)n1 | 10 | 40 | > 400 | > 400 | 0 |  |  |  |
| Nc1nc(O)c(Br)c(-c2ccc3ccccc3n2)n1 |  |  |  |  | 0.14 | inactive | inactive | inactive |
| Nc1nc(O)c(Br)c(-c2cc(Cl)cc(Cl)c2)n1 | 10 | 245 | > 400 | > 400 |  |  |  |  |
| Nc1nc(O)c(I)c(-c2cccc3ccccc23)n1 | 10 | 70 | > 400 | > 400 | 0.18 |  |  |  |
| Nc1nc(O)c(Br)c(-c2ccc(-c3ccccc3)cc2)n1 |  |  |  |  |  | inactive | inactive | inactive |
| Nc1nc(O)c(I)c(-c2ccc(Cl)cc2)n1 | 10 | 110 | > 400 | > 400 | 0.27 |  |  |  |
| Nc1nc(O)c(Cl)c(-c2ccc3ccccc3n2)n1 |  |  |  |  | 0.07 | inactive | inactive | inactive |
| COc1ccc(-c2nc(N)nc(O)c2I)cc1 |  | > 400 |  |  |  |  | inactive | inactive |
| Nc1nc(O)c(Br)c(-c2ccc(O)cc2)n1 |  | > 400 |  |  |  |  | inactive | inactive |
| Nc1nc(O)c(Cl)c(-c2ccc(O)cc2)n1 |  | > 400 |  |  |  |  | inactive | inactive |
| Cc1ccc(-c2nc(N)nc(O)c2I)cc1 | 10 | 115 | > 400 | > 400 |  |  |  |  |
| Nc1nc(O)c(I)c(-c2ccoc2)n1 |  | > 400 |  |  |  |  | inactive | inactive |
| Nc1nc(O)c(Br)c(-c2ccc(Cl)cc2)n1 | 10 | 100 | > 400 | > 400 |  |  |  |  |
| N#Cc1ccc(-c2nc(N)nc(O)c2I)cc1 |  |  |  |  | 0 | inactive |  |  |
| COc1ccc(-c2nc(N)nc(O)c2Br)cc1 |  | > 400 |  |  |  |  | inactive | inactive |
| CCCOc1cccc(-c2nc(N)nc(O)c2Cl)c1 | 10 | 40 | > 400 |  | 0.13 |  |  |  |
| CC(C)(C)c1ccc(-c2nc(N)nc(O)c2Br)cc1 |  |  |  |  |  | inactive | inactive | inactive |
| CCCOc1cccc(-c2nc(N)nc(O)c2I)c1 | 10 | 100 |  |  | 0 |  |  |  |
| Nc1nc(O)c(I)c(-c2ccc(-c3ccccc3)cc2)n1 |  |  |  |  |  | inactive | inactive | inactive |
